According to ChEMBL document CHEMBL2150881, “JD-5006 and JD-5037: peripherally restricted (PR) cannabinoid-1 receptor blockers related to SLV-319 (Ibipinabant) as metabolic disorder therapeutics devoid of CNS liabilities” (Bioorg Med Chem Lett, 2012):
pIC50: −log10 of the molar value.

Experiments:
Cannabinoid receptor 1 [1] = target: T1, Cannabinoid receptor 1 (Homo sapiens, UniProt P21554); experiment: Displacement of 3[H]ligand from recombinant human CB1 receptor
How it was run: (§1)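 Radioligand displacement from human recombinant CB1 and CB2 protein by a [³H] ligand. Initial screen at two concentrations in duplicate, with values >100 nM estimated. Percent inhibition read at 100 nM. IC₅₀ taken from four-point concentration curves run in duplicate.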

Cannabinoid receptor 2 = Cannabinoid receptor 2 (Homo sapiens, UniProt P34972); experiment: Displacement of 3[H]ligand from recombinant human CB2 receptor; how it was run: as §1
Chain of Cannabinoid receptor 2 (P34972 whole entry): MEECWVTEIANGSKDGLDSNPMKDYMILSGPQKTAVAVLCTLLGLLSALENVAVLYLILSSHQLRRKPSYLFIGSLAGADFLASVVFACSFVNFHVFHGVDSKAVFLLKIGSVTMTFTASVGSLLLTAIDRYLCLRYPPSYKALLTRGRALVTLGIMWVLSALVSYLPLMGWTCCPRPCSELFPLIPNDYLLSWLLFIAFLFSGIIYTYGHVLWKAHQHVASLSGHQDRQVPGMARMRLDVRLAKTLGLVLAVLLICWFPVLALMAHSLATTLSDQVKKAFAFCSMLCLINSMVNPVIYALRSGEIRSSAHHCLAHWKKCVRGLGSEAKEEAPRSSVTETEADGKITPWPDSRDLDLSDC

Cannabinoid receptor 1 [2] = target: T1, Cannabinoid receptor 1; experiment: Displacement of 3[H]ligand from recombinant human CB1 receptor at 100 nM; how it was run: as §1
[3] = Apparent permeability from basolateral to apical side in MDR expressing MDCK cells by LC-MS-MS analysis; assay type: ADME, cell-based, Canis lupus familiaris; settings: dog, MDCK-MDR1
How it was run: (§2)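 Permeability measured across MDR-MDCK kidney cell monolayers, giving apparent permeability (Papp) in the apical-to-basolateral and basolateral-to-apical directions.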

[4] = Apparent permeability from apical to basolateral side in MDR expressing MDCK cells by LC-MS-MS analysis; assay type: ADME, cell-based, Canis lupus familiaris; settings: dog, MDCK-MDR1; how it was run: as §2
[5] = Efflux ratio of permeability from […] in MDR expressing MDCK cells; assay type: ADME, cell-based, Canis lupus familiaris; settings: dog, MDCK-MDR1
[6] = Plasma concentration in chow fed mouse at 100 mg/kg, po for 3 days measured after 1 hr post last dose; assay type: ADME, organism-based; design: dose 100 mg/kg, route oral
How it was run: (§3)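 Chow-fed mice were dosed orally at 100 or 20 mg/kg for 3 consecutive days. Plasma and brain were taken 1 h after the last dose. Proteins were precipitated with 3× volume ice-cold acetonitrile containing internal standard, then centrifuged 15 min at 4 °C. Analysis by LC/MS/MS against calibrators in plasma or brain homogenate (1000 to 1.6 nM). Brain is given as ng/gm and also as % of plasma.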

Brain = experiment: Drug uptake in chow fed mouse brain assessed per gram of tissue at 100 mg/kg, po for 3 days measured 1 hr post last dose; assay type: ADME, organism-based; design: dose 100 mg/kg, route oral; settings: in vivo; how it was run: as §3
Mus musculus [7] = experiment: In vivo receptor occupancy at CB1 receptor in mouse hippocampus assessed as inhibition of [3H]SR141716A binding at 3 mg/kg, po for 3 days measured after 1 hr post last dose; assay type: functional
How it was run: (§4)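 Chow-fed mice dosed orally once daily at 3 or 30 mg/kg for 3 consecutive days, killed 1 h after the last dose. [3H]SR141716A was given by lateral tail-vein injection 30 min before euthanasia. Hippocampus, cerebellum and brain stem (reference region) were scintillation-counted as DPM/mg. Binding potential = (receptor − reference)/reference. Occupancy (%) = 100 × (vehicle BP − drug BP)/vehicle BP. 5 animals per dose.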

Mus musculus [8] = experiment: In vivo receptor occupancy at CB1 receptor in mouse hippocampus assessed as inhibition of [3H]SR141716A binding at 30 mg/kg, po for 3 days measured after 1 hr post last dose; assay type: functional; how it was run: as §4
Mus musculus [9] = experiment: In vivo receptor occupancy at CB1 receptor in mouse cerebellum assessed as inhibition of [3H]SR141716A binding at 3 mg/kg, po for 3 days measured after 1 hr post last dose; assay type: functional; how it was run: as §4
[10] = target: Cannabinoid receptor 1 (Mus musculus) (UniProt P47746); settings: Cerebellum, 30 mg/kg
Chain of Cannabinoid receptor 1 (Mus musculus) (P47746 whole entry): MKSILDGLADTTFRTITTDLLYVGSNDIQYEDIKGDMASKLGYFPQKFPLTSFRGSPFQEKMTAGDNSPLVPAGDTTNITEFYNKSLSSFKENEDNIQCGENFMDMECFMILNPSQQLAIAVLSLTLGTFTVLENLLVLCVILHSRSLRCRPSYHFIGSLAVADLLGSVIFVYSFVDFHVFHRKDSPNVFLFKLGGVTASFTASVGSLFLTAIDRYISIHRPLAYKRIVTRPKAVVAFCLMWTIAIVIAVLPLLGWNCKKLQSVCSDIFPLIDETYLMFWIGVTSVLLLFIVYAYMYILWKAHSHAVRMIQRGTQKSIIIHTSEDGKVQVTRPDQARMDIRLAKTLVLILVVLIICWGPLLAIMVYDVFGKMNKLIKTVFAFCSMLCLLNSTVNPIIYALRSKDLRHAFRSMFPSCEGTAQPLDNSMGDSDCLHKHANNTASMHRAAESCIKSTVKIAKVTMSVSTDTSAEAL

T1 sequence (P21554 whole entry): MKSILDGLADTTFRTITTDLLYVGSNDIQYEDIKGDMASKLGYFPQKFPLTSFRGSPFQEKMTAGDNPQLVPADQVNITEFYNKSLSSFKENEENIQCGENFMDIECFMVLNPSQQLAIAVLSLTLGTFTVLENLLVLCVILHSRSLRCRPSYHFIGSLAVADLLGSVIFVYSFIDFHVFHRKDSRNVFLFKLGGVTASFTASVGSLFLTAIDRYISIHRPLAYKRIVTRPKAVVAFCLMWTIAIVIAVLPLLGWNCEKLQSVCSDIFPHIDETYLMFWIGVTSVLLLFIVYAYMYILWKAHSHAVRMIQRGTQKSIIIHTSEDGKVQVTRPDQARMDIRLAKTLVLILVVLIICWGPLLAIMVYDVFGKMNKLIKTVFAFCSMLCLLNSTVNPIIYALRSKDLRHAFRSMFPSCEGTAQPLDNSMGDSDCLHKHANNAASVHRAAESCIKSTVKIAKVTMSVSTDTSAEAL

pIC50 (Cannabinoid receptor 1 [1])	pIC50 (Cannabinoid receptor 2)	SMILES	other results
8.00	< 6.00	C[C@H](N/C(=N\S(=O)(=O)c1ccc(Cl)cc1)N1CC(c2ccccc2)C(c2ccc(Cl)cc2)=N1)C(=O)NCC(N)=O (some centres undefined)	
7.00		CN=C(NS(=O)(=O)c1ccc(OC)cc1)N1CC(c2ccccc2)C(c2ccc(Cl)cc2)=N1 (racemic)	
8.15	< 6.00	C[C@@H](O)[C@H](N/C(=N\S(=O)(=O)c1ccc(Cl)cc1)N1CC(c2ccccc2)C(c2ccc(Cl)cc2)=N1)C(=O)N[C@@H](CO)C(N)=O (some centres undefined)	
7.15	< 5.30	COc1ccc(S(=O)(=O)NC(=N[C@@H](C)C(N)=O)N2CC(c3ccccc3)C(c3ccc(Cl)cc3)=N2)cc1 (some centres undefined)	
		NC(=O)[C@H](Cc1ccccc1)N/C(=N\S(=O)(=O)c1ccc(Cl)cc1)N1CC(c2ccccc2)C(c2ccc(Cl)cc2)=N1 (some centres undefined)	inhibition (Cannabinoid receptor 1 [2]): 61%
7.49	< 5.30	NC(=O)CCN=C(NS(=O)(=O)c1ccc(Cl)cc1)N1CC(c2ccccc2)C(c2ccc(Cl)cc2)=N1 (racemic)	Papp B→A [3]: 58 ×10⁻⁶ cm/s; Papp A→B [4]: 0.88 ×10⁻⁶ cm/s; efflux ratio [5]: 66
		COC(=O)CN/C(=N\S(=O)(=O)c1ccc(Cl)cc1)N1CC(c2ccccc2)C(c2ccc(Cl)cc2)=N1 (centres undefined)	inhibition (Cannabinoid receptor 1 [2]): 88%
8.70	< 5.30	CC(C)(C)[C@H](N/C(=N\S(=O)(=O)c1ccc(Cl)cc1)N1CC(c2ccccc2)C(c2ccc(Cl)cc2)=N1)C(N)=O (some centres undefined)	Papp B→A [3]: < 0.1 ×10⁻⁶ cm/s; Papp A→B [4]: 0.7 ×10⁻⁶ cm/s
< 6.00		CC(C)[C@H](N/C(=N\S(=O)(=O)c1ccc(Cl)cc1)N1C[C@@H](c2ccccc2)C(c2ccc(Cl)cc2)=N1)C(N)=O	
< 7.00	< 5.30	C[C@H](O)[C@@H](N=C(NS(=O)(=O)c1ccc(Cl)cc1)N1CC(c2ccccc2)C(c2ccc(Cl)cc2)=N1)C(N)=O (some centres undefined)	
		COC(=O)[C@H](C)N/C(=N\S(=O)(=O)c1ccc(Cl)cc1)N1CC(c2ccccc2)C(c2ccc(Cl)cc2)=N1 (some centres undefined)	inhibition (Cannabinoid receptor 1 [2]): 96%
8.08	< 6.00	NC(=O)[C@@H](N/C(=N\S(=O)(=O)c1ccc(Cl)cc1)N1CC(c2ccccc2)C(c2ccc(Cl)cc2)=N1)C1CCC1 (some centres undefined)	
		CNC(=NS(=O)(=O)c1ccc(Cl)cc1)N1CC(c2ccccc2)C(c2ccc(Cl)cc2)=N1 (racemic) [RAC-IBIPINABANT]	Papp B→A [3]: 10 ×10⁻⁶ cm/s; Papp A→B [4]: 9.45 ×10⁻⁶ cm/s; concentration at 1 h [6]: 5130 ng/mL; Drug uptake (Brain): 2080 ng/g
7.00	< 5.30	CC(C)[C@H](N/C(=N\S(=O)(=O)c1ccc(Cl)cc1)N1CC(c2ccccc2)C(c2ccc(Cl)cc2)=N1)C(=O)N[C@@H](C)C(N)=O (some centres undefined)	
7.89	< 5.30	NC(=O)[C@H](CO)N=C(NS(=O)(=O)c1ccc(Cl)cc1)N1CC(c2ccccc2)C(c2ccc(Cl)cc2)=N1 (some centres undefined)	
8.15	< 5.30	C[C@@H](O)[C@H](N/C(=N/S(=O)(=O)c1ccc(Cl)cc1)N1CC(c2ccccc2)C(c2ccc(Cl)cc2)=N1)C(N)=O (some centres undefined)	Papp B→A [3]: 18.6 ×10⁻⁶ cm/s; Papp A→B [4]: < 0.9 ×10⁻⁶ cm/s; efflux ratio [5]: > 20
7.00	< 5.30	COc1ccc(S(=O)(=O)NC(=NCC(N)=O)N2CC(c3ccccc3)C(c3ccc(Cl)cc3)=N2)cc1 (centres undefined)	
		NC(=O)CN/C(=N\S(=O)(=O)c1ccc(Cl)cc1)N1CC(c2ccccc2)C(c2ccc(Cl)cc2)=N1 (single isomer, unassigned; enantiomer 1)	Occ [10]: 0%
6.52		CCOC(=O)Nc1ccc(S(=O)(=O)NC(=NC)N2CC(c3ccccc3)C(c3ccc(Cl)cc3)=N2)cc1 (racemic)	
8.40	< 6.00	COc1cccc(S(=O)(=O)/N=C(\N[C@H](C(N)=O)C(C)C)N2CC(c3ccccc3)C(c3ccc(Cl)cc3)=N2)c1 (some centres undefined)	
8.07	< 6.00	CC(C)(N/C(=N\S(=O)(=O)c1ccc(Cl)cc1)N1CC(c2ccccc2)C(c2ccc(Cl)cc2)=N1)C(N)=O (racemic)	
		CCOC(=O)[C@@H](O)CCN/C(=N\S(=O)(=O)c1ccc(Cl)cc1)N1CC(c2ccccc2)C(c2ccc(Cl)cc2)=N1 (some centres undefined)	inhibition (Cannabinoid receptor 1 [2]): 53%
7.00		CCOC(=O)c1ccc(S(=O)(=O)NC(=NC)N2CC(c3ccccc3)C(c3ccc(Cl)cc3)=N2)cc1 (racemic)	
7.57	< 5.30	C[C@H](NC(=O)[C@H](C)N/C(=N\S(=O)(=O)c1ccc(Cl)cc1)N1CC(c2ccccc2)C(c2ccc(Cl)cc2)=N1)C(N)=O (some centres undefined)	Papp A→B [4]: 0.3 ×10⁻⁶ cm/s
7.18	< 5.30	NC(=O)[C@@H](O)CCN/C(=N\S(=O)(=O)c1ccc(Cl)cc1)N1CC(c2ccccc2)C(c2ccc(Cl)cc2)=N1 (some centres undefined)	
8.70	< 6.00	CC(C)[C@H](N/C(=N\S(=O)(=O)c1ccc(Cl)cc1)N1CC(c2ccccc2)C(c2ccc(Cl)cc2)=N1)C(N)=O (some centres undefined)	Papp B→A [3]: 16.6 ×10⁻⁶ cm/s; Papp A→B [4]: 1.08 ×10⁻⁶ cm/s; concentration at 1 h [6]: 3850 ng/mL; Drug uptake (Brain; BLD = below limit of detection): BLD
8.10	< 5.30	C[C@H](N=C(NS(=O)(=O)c1ccc(Cl)cc1)N1CC(c2ccccc2)C(c2ccc(Cl)cc2)=N1)C(=O)N[C@@H](CO)C(N)=O (some centres undefined)	
7.70	< 6.00	C[C@H](N/C(=N\S(=O)(=O)c1ccc(Cl)cc1)N1CC(c2ccccc2)C(c2ccc(Cl)cc2)=N1)C(N)=O (some centres undefined)	Papp B→A [3]: 9.25 ×10⁻⁶ cm/s; Papp A→B [4]: 2.44 ×10⁻⁶ cm/s; efflux ratio [5]: 3.8
	< 5.30	NC(=O)[C@H](Cc1ccccc1)N=C(NS(=O)(=O)c1ccc(Cl)cc1)N1CC(c2ccccc2)C(c2ccc(Cl)cc2)=N1 (some centres undefined)	
7.59	< 6.00	CC(CN/C(=N\S(=O)(=O)c1ccc(Cl)cc1)N1CC(c2ccccc2)C(c2ccc(Cl)cc2)=N1)C(N)=O (racemic)	

SMILES	pIC50 (Cannabinoid receptor 1 [1])	pIC50 (Cannabinoid receptor 2)	other results
O=C(O)CN=C(NS(=O)(=O)c1ccc(Cl)cc1)N1CC(c2ccccc2)C(c2ccc(Cl)cc2)=N1 (centres undefined)	< 6.00		
CN/C(=N\S(=O)(=O)c1ccc(NC(C)=O)cc1)N1CC(c2ccccc2)C(c2ccc(Cl)cc2)=N1 (racemic)	< 6.00		
CN=C(NS(=O)(=O)c1ccc(OCC(=O)O)cc1)N1CC(c2ccccc2)C(c2ccc(Cl)cc2)=N1 (racemic)	< 5.30		
CC(C)[C@H](N/C(=N\S(=O)(=O)c1ccc(Cl)cc1)N1CC(c2ccccc2)C(c2ccc(Cl)cc2)=N1)C(=O)NCC(N)=O (some centres undefined)	< 7.00	< 6.00	
NC(=O)CN=C(NS(=O)(=O)c1ccc(Cl)cc1)N1CC(c2ccccc2)C(c2ccc(Cl)cc2)=N1 (single isomer, unassigned; enantiomer 1)	7.49	< 5.30	concentration at 1 h [6]: 16700 ng/mL; Drug uptake (Brain): 685 ng/g; Occ (Mus musculus [7]): 10%; Occ (Mus musculus [8]): 3%; Occ (Mus musculus [9]): 0%
COc1ccc(S(=O)(=O)/N=C(\N[C@@H](C)C(=O)N[C@@H](CO)C(N)=O)N2CC(c3ccccc3)C(c3ccc(Cl)cc3)=N2)cc1 (some centres undefined)	< 7.00	< 5.30	
CC(C)[C@H](N/C(=N\S(=O)(=O)c1ccc(Cl)cc1)N1C[C@H](c2ccccc2)C(c2ccc(Cl)cc2)=N1)C(N)=O	9.30	< 6.00	Occ (Mus musculus [7]): 10%; Occ (Mus musculus [8]): 0%; Occ (Mus musculus [9]): 0%; Occ [10]: 0%
CN=C(NS(=O)(=O)c1ccc(C(=O)NO)cc1)N1CC(c2ccccc2)C(c2ccc(Cl)cc2)=N1 (racemic)	< 5.30		
NC(=O)CN=C(NS(=O)(=O)c1ccc(O)cc1)N1CC(c2ccccc2)C(c2ccc(Cl)cc2)=N1 (centres undefined)	< 7.00	5.30	
CN/C(=N\S(=O)(=O)c1ccc(C(N)=O)cc1)N1CC(c2ccccc2)C(c2ccc(Cl)cc2)=N1 (racemic)	< 5.30		
C[C@H](N=C(NS(=O)(=O)c1ccc(Cl)cc1)N1CC(c2ccccc2)C(c2ccc(Cl)cc2)=N1)C(=O)O (some centres undefined)	< 6.00		
O=C(O)[C@@H](O)CCN=C(NS(=O)(=O)c1ccc(Cl)cc1)N1CC(c2ccccc2)C(c2ccc(Cl)cc2)=N1 (some centres undefined)	< 6.00		
COc1ccc(S(=O)(=O)NC(=N[C@H](C(=O)NCC(N)=O)C(C)C)N2CC(c3ccccc3)C(c3ccc(Cl)cc3)=N2)cc1 (some centres undefined)	< 7.00	< 5.30	
C[C@H](N/C(=N\S(=O)(=O)c1ccc(O)cc1)N1CC(c2ccccc2)C(c2ccc(Cl)cc2)=N1)C(N)=O (some centres undefined)	< 6.30	< 5.30	
CN/C(=N\S(=O)(=O)c1ccc(C(=O)O)cc1)N1CC(c2ccccc2)C(c2ccc(Cl)cc2)=N1 (racemic)	< 5.30		
CN=C(NS(=O)(=O)c1ccc(OCC(N)=O)cc1)N1CC(c2ccccc2)C(c2ccc(Cl)cc2)=N1 (racemic)	< 5.30		
NC(=O)CN=C(NS(=O)(=O)c1ccc(Cl)cc1)N1CC(c2ccccc2)C(c2ccc(Cl)cc2)=N1 (single isomer, unassigned; enantiomer 2)	< 6.00	< 6.00	
NC(=O)C[C@H](N=C(NS(=O)(=O)c1ccc(Cl)cc1)N1CC(c2ccccc2)C(c2ccc(Cl)cc2)=N1)C(N)=O (some centres undefined)	< 7.00	< 5.30	
